{"data": "Experimental data gathered from unrelated publications", "medium": "Caco-2", "note": "Protocols differ between the studies behind these lines."}
{"Compound": "CC(C)c1cccc2c(-c3ccccc3)cc(-c3ccc(-c4ccc(C(=O)O)cc4)[nH]3)nc12", "quantity": "Papp B→A", "result": "11.1 nm/s"}
{"Compound": "Cn1c(S)nc2c1c(=O)n(Cc1ccccc1)c(=O)n2C", "tested at": "10 µM", "time": "2 h", "quantity": "Papp B→A", "result": "305 nm/s"}
{"Compound": "O=c1c(O[C@@H]2O[C@H](CO)[C@@H](O)[C@H](O)[C@H]2O)c(-c2ccc(O)c(O)c2)oc2cc(O)cc(O)c12", "tested at": "1 mg/mL", "pH": "pH 7.4", "quantity": "Papp", "result": "20.5 nm/s"}
{"Compound": "CC1=C2C(=O)O[C@@H](c3ccoc3)[C@]2(C)CCC1", "tested at": "1 mg/mL", "time": "4 h", "pH": "pH 7.4", "quantity": "Papp", "result": "> 100 nm/s"}
{"Compound": "Cn1c(=O)c2c(nc(S)n2C)n(C)c1=O", "tested at": "10 µM", "time": "2 h", "quantity": "Papp B→A", "result": "30 nm/s"}
{"Compound": "O=C(c1cc(Cc2n[nH]c(=O)c3ccccc23)ccc1F)N1CCN(C(=O)C2CC2)CC1", "quantity": "Papp", "result": "77.5 nm/s"}
{"Compound": "CNCc1cc(-c2ccccc2F)n(S(=O)(=O)c2cccnc2)c1", "quantity": "Papp", "result": "178 nm/s"}
{"Compound": "C[C@H]1O[C@@H](O[C@H]2[C@@H](O)C[C@H](O[C@H]3[C@@H](O)C[C@H](O[C@H]4CC[C@@]5(C)[C@H](CC[C@@H]6[C@@H]5C[C@@H](O)[C@]5(C)[C@@H](C7=CC(=O)OC7)CC[C@]65O)C4)O[C@@H]3C)O[C@@H]2C)C[C@H](O)[C@@H]1O", "tested at": "10 µM", "time": "2 h", "pH": "pH 7.4", "quantity": "Papp B→A", "result": "96.3 nm/s"}
{"Compound": "CCN1C(=O)N(c2c(F)c(OC)cc(OC)c2F)Cc2cnc3[nH]c(CN4CCOCC4)cc3c21", "tested at": "50 µM", "quantity": "Papp", "result": "110 nm/s"}
{"Compound": "CN(C)C(=O)c1cc2cnc(Nc3ccc(N4CCNCC4)cn3)nc2n1C1CCCC1", "quantity": "Papp", "result": "18.3 nm/s"}
{"Compound": "CNC(=C[N+](=O)[O-])NCCSCc1ccc(CN(C)C)o1", "quantity": "Papp B→A", "result": "20 nm/s"}
{"Compound": "CO[C@@H](C[C@H]1C(C)=CC[C@@H]2[C@]3(C)C[C@H](O[C@@H]4O[C@@H](C)[C@H](OC(=O)c5cccc(O)c5)[C@@H](O[C@@H]5O[C@H](CO)[C@@H](O)[C@H](O)[C@H]5NC(C)=O)[C@H]4O)[C@@H](O)C(C)(C)[C@H]3CC[C@]21C)[C@H](N)C(=O)O.O=C(O)C(F)(F)F", "tested at": "5 µM", "time": "1 h", "quantity": "Papp B→A", "result": "0.5 nm/s"}
{"Compound": "Nc1cc(N2CCCCC2)nc(N)[n+]1[O-]", "tested at": "10 µM", "time": "2 h", "pH": "pH 7.4", "quantity": "Papp B→A", "result": "71.9 nm/s"}
{"Compound": "CCOC(=O)[C@@]12C[C@@H]1[C@@H](n1ccc3c(NC)nc(C#Cc4ccc(Cl)s4)nc31)[C@H](O)[C@@H]2O", "tested at": "10 µM", "time": "2 h", "pH": "pH 7.4", "quantity": "Papp B→A", "result": "222 nm/s"}
{"Compound": "CCC(=O)N[C@H]1Cc2cccc(C(=O)O)c2OB1O", "tested at": "5 µM", "time": "2 h", "pH": "pH 7.4", "quantity": "Papp B→A", "result": "1.5 nm/s"}
{"Compound": "O=c1c(O)c(-c2ccc(O)c(O)c2)oc2cc(O)cc(O)c12", "tested at": "1 mg/mL", "pH": "pH 7.4", "quantity": "Papp", "result": "17 nm/s"}
